In ChEMBL document CHEMBL4043297, “Synthesis and Structure-Activity Relationships of the Novel Antimalarials 5-Pyridinyl-4(1 H)-Pyridones” (J Med Chem, 2018):

Legend:
Plasmodium falciparum = experiment: Antimalarial activity against Plasmodium falciparum 3D7A infected in human RBC after 48 hrs by [3H]-hypoxanthine incorporation assay; assay type: functional
serum albumin = serum albumin (Homo sapiens, UniProt P02768); experiment: Binding affinity to human serum albumin by HPLC method; assay type: ADME; details: read-out: PB (converted)
Sequence of serum albumin (P02768 whole entry): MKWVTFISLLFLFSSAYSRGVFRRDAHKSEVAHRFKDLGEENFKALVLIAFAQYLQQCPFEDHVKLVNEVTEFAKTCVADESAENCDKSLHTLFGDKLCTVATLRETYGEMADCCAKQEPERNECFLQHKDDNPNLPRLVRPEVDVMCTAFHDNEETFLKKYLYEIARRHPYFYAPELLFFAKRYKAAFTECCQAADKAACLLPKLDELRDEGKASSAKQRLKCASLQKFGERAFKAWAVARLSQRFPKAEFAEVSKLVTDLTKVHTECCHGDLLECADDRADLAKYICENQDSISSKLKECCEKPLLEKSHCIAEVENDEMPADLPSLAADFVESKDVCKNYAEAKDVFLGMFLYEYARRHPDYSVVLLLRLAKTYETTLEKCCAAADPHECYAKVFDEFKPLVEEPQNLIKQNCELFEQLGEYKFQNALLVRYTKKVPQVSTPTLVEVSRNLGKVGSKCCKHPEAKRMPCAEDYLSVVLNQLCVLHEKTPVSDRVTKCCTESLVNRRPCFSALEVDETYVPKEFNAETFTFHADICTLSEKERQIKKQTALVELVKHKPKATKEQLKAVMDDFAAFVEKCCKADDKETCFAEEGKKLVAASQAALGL

[1] = Volume of distribution in CD1 mouse at […], iv as bolus dose by LC-MS/MS method; assay type: ADME, organism-based; details: in vivo
[2] = Clearance in CD1 mouse at […], iv as bolus dose by LC-MS/MS method; assay type: ADME, organism-based; details: in vivo
[3] = Half life in CD1 mouse at […], iv as bolus dose by LC-MS/MS method; assay type: ADME, organism-based; details: in vivo
[4] = Cmax in CD1 mouse at 8.3 mg/kg administered via oral gavage by LC-MS/MS method; assay type: ADME, organism-based; parameters: dose 8.3 mg/kg, route oral; details: in vivo
How it was run: (§1)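 Specific pathogen-free female CD1 (Hsd:ICR) mice, 8 to 10 weeks old. Each compound was given as an intravenous dose and an oral dose at the levels listed. Parameters reported: Vd, clearance, t1/2, Cmax, Tmax, AUC0-t, AUC∞ and %F.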

[5] = Tmax in CD1 mouse at 8.3 mg/kg administered via oral gavage by LC-MS/MS method; assay type: ADME, organism-based; details: in vivo
How it was run: (§2)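 Specific pathogen-free female CD1 (Hsd:ICR) mice, 8–10 weeks old, housed in the institutional animal facility. Each compound was given intravenously at a low dose and orally at a higher dose. Vd, clearance, t1/2, Cmax, Tmax, AUC0-t, AUC∞ and %F were derived from plasma exposure after each route.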

[6] = AUC (0 to t) in CD1 mouse at 8.3 mg/kg administered via oral gavage by LC-MS/MS method; assay type: ADME, organism-based; details: in vivo; how it was run: as §1
[7] = AUC (infinity) in CD1 mouse at 8.3 mg/kg administered via oral gavage by LC-MS/MS method; assay type: ADME, organism-based; parameters: dose 8.3 mg/kg, route oral, time infinity; details: in vivo; how it was run: as §1
[8] = Oral bioavailability in CD1 mouse at 8.3 mg/kg administered via gavage by LC-MS/MS method; assay type: ADME, organism-based; details: in vivo; how it was run: as §2
Plasmodium yoelii = experiment: Schizontocidal activity against Plasmodium yoelii infected in CD1 mouse administered via oral gavage as qd for 4 days starting 1 hr post infection by YOYO-1 dye-based flow cytometric method; assay type: functional
How it was run: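 Blood schizontocidal activity was tested in a modified 4-day suppressive test in mice infected with P. yoelii. Four oral doses were given by gavage over four days.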

[9] = Volume of distribution in CD1 mouse at 0.195 mg/kg, iv as bolus dose by LC-MS/MS method; assay type: ADME, organism-based; details: in vivo; how it was run: as §2
[10] = Clearance in CD1 mouse at 0.195 mg/kg, iv as bolus dose by LC-MS/MS method; assay type: ADME, organism-based; details: in vivo; how it was run: as §1
[11] = Half life in CD1 mouse at 0.195 mg/kg, iv as bolus dose by LC-MS/MS method; assay type: ADME, organism-based; details: in vivo; how it was run: as §1
[12] = Cmax in CD1 mouse at 9.354 mg/kg administered via oral gavage by LC-MS/MS method; assay type: ADME, organism-based; parameters: dose 9.354 mg/kg, route oral; details: in vivo; how it was run: as §1
[13] = Tmax in CD1 mouse at 9.354 mg/kg administered via oral gavage by LC-MS/MS method; assay type: ADME, organism-based; details: in vivo; how it was run: as §2
[14] = AUC (0 to t) in CD1 mouse at 9.354 mg/kg administered via oral gavage by LC-MS/MS method; assay type: ADME, organism-based; details: in vivo; how it was run: as §1
[15] = AUC (infinity) in CD1 mouse at 9.354 mg/kg administered via oral gavage by LC-MS/MS method; assay type: ADME, organism-based; parameters: dose 9.354 mg/kg, route oral, time infinity; details: in vivo; how it was run: as §1
[16] = Oral bioavailability in CD1 mouse at 9.354 mg/kg administered via gavage by LC-MS/MS method; assay type: ADME, organism-based; details: in vivo; how it was run: as §2

SMILES	IC50 (Plasmodium falciparum) [nM]	other results
Cc1[nH]c(C)c(-c2ccc(-c3ccc(C#N)cc3)nc2)c(=O)c1Br	329	–
Cc1[nH]c(CO)c(-c2ccc(Oc3ccc(OC(F)(F)F)cc3)cc2)c(=O)c1Cl	5	–
Cc1[nH]c(C)c(-c2ccc(C#Cc3ccc(C(F)(F)F)cc3)nc2)c(=O)c1Cl	97	–
Cc1[nH]c(C)c(-c2ccc(OCc3cc(F)cc(F)c3)nc2)c(=O)c1Br	40	–
Cc1[nH]c(C)c(-c2ccc(OCc3ccc(OC(F)(F)F)cc3)nc2)c(=O)c1Cl	14	fraction unbound (serum albumin): 0.03; Vd [1]: 1.26 L/kg; clearance [2]: 2.74 mL/min/kg; half-life [3]: 5.32 h; Cmax [4]: 300 ng/mL; Tmax [5]: 6 h; AUC(0-t) [6]: 5600 ng·h/mL; AUC(0-inf) [7]: 5600 ng·h/mL; bioavailability [8]: 11%; ED50 (Plasmodium yoelii): 16.3 mg/kg
Cc1[nH]c(C)c(-c2ccc(-c3cccc(C(F)(F)F)c3)nc2)c(=O)c1Br	7	–
Cc1[nH]c(C)c(-c2ccc(OCc3ccccc3C(F)(F)F)nc2)c(=O)c1Cl	10	–
Cc1[nH]c(C)c(-c2ccc(C#Cc3ccc(C(F)(F)F)cc3)nc2)c(=O)c1Br	58	–
Cc1[nH]c(C)c(-c2ccc(OCc3cc(F)cc(F)c3)nc2)c(=O)c1Cl	80	–
Cc1[nH]c(C)c(-c2ccc(-c3cccc(C(F)(F)F)c3)nc2)c(=O)c1Cl	40	fraction unbound (serum albumin): 0.05; Vd [9]: 0.68 L/kg; clearance [10]: 1.52 mL/min/kg; half-life [11]: 5.13 h; Cmax [12]: 2470 ng/mL; Tmax [13]: 3 h; AUC(0-t) [14]: 39500 ng·h/mL; AUC(0-inf) [15]: 39500 ng·h/mL; bioavailability [16]: 38.7%; ED50 (Plasmodium yoelii): 1.2 mg/kg

The remaining molecules from weak to strong by IC50 (Plasmodium falciparum), led by results:

IC50 (Plasmodium falciparum) [nM]	SMILES	other results
324	Cc1[nH]c(C)c(-c2ccc(-c3cccc(CO)c3)nc2)c(=O)c1Br	–
288	Cc1[nH]c(C)c(-c2ccc(-c3ccc(S(C)(=O)=O)cc3)nc2)c(=O)c1Br	–
133	Cc1[nH]c(CO)c(Cl)c(=O)c1-c1ccc(Oc2ccc(OC(F)(F)F)cc2)cc1	–
64	Cc1[nH]c(C)c(-c2ccc(-c3ccccc3F)nc2)c(=O)c1Br	–
49	Cc1[nH]c(C)c(-c2ccc(-c3ccccc3F)nc2)c(=O)c1Cl	–
44	Cc1[nH]c(C)c(-c2ccc(-c3ccccc3Cl)nc2)c(=O)c1Br	–
35	Cc1[nH]c(C)c(-c2ccc(-c3ccccc3OC(F)(F)F)nc2)c(=O)c1Cl	–
33	Cc1[nH]c(C)c(-c2ccc(OCc3cc(C(F)(F)F)cc(C(F)(F)F)c3)nc2)c(=O)c1Br	–
33	Cc1[nH]c(C)c(-c2ccc(Oc3ccc(OC(F)(F)F)cc3)nc2)c(=O)c1Cl	–
6	Cc1[nH]c(C)c(-c2ccc(-c3ccc(C(F)(F)F)cc3C(F)(F)F)nc2)c(=O)c1Br	–
4	Cc1[nH]c(C)c(-c2ccc(OCc3cccc(C(F)(F)F)c3)nc2)c(=O)c1Br	–
